Measurements as given in ChEMBL document CHEMBL1132632, “Conformational and quantitative structure-activity relationship study of cytotoxic 2-arylidenebenzocycloalkanones” (J Med Chem, 1999).
Starred links: 1 amine or outer side, 2 acyl side, 3 side chain; linkers in the order of their positions; H or OH if unused. Positions of bridges follow the written chain, without caps; N, C: chain ends. Non-standard residues stand in square brackets, D forms with d. Residues, ends and D or L forms follow the SMILES beside them. Chains are numbered I, II in the order given. Actinocin(1to9) = Cc1c2oc3c(C)ccc(C(=O)[*:2])c3nc-2c(C(=O)[*:1])c(N)c1=O; NMeV = CN[C@H](C(=O)O)C(C)C; Sar = CNCC(=O)O

Key:
[1] = system: CCRF-CEM; experiment: Inhibitory activity was tested against CEM cells; format: functional, cell-based; conditions: Homo sapiens
[2] = system: CCRF-CEM; experiment: Average potency against CEM cells; format: functional, Homo sapiens
[3] = system: Tumor Cell line; experiment: Tested against human tumor cell lines, mean graph mid point values(MG MID) are determined.; format: functional
In short: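 Panel of about 55 human tumor cell lines from nine cancer types: leukemia, melanoma, non-small-cell lung, colon, CNS, ovarian, renal, prostate and breast. Compounds were tested from 10⁻⁴ to 10⁻⁸ M, and the 50% growth-inhibitory concentration was found for each line.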

[4] = system: L1210; experiment: Average potency against L1210 cells; format: functional, Mus musculus
[5] = system: MOLT-4; experiment: Average potency against Molt4/C8cells; format: functional, Homo sapiens
[6] = system: MOLT-4; experiment: Inhibitory activity was tested against Molt4/C8 cells; format: functional, cell-based; conditions: Homo sapiens
[7] = system: P388; experiment: Average potency against P388 cells; format: functional, Mus musculus
[8] = system: P388; experiment: Inhibitory activity was tested against P388 cells; format: functional, cell-based; conditions: Mus musculus
[9] = system: L1210; experiment: Inhibitory activity was tested against L1210 cells; format: functional, cell-based; conditions: Mus musculus
[10] = system: Jurkat; experiment: (§1) IC80 concentrations of the compounds were used in determining the inhibition of RNA synthesis using Jurkat T cells.; format: functional, Homo sapiens
[11] = system: Jurkat; experiment: (§2) IC80 concentrations of the compounds were used in determining the inhibition of protein synthesis using Jurkat T cells.; format: functional, Homo sapiens
[12] = system: Jurkat; experiment: (§3) Inhibitory concentration against Human Jurkat T cells; format: functional, cell-based
[13] = system: Jurkat; experiment: as §3; format: functional
[14] = system: Tumor Cell line; experiment: as §3; format: functional, cell-based
In short: (§4)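 Human Jurkat T cells were exposed to compounds for 48 h. Viability was scored by nigrosin dye exclusion in place of trypan blue. IC50 and IC80 were derived from these counts.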

[15] = system: Tumor Cell line; experiment: as §3; format: functional; in short: as §4
[16] = system: Tumor Cell line; experiment: as §1; format: functional, Homo sapiens
[17] = system: Tumor Cell line; experiment: as §2; format: functional, Homo sapiens

| SMILES | IC50 [1] [µM] | IC50 [6] [µM] | IC50 [8] [µM] | IC50 [9] [µM] | IC50 [14] [µM] | AP [2] [µM] | MG MID [3] [µM] | AP [4] [µM] | AP [5] [µM] | AP [7] [µM] | Inhibition [10] [%] | Inhibition [11] [%] | IC50 [12] [µM] | IC80 [13] [µM] | IC80 [15] [µM] | Inhibition [16] [%] | Inhibition [17] [%] |
| --- | --- | --- | --- | --- | --- | --- | --- | --- | --- | --- | --- | --- | --- | --- | --- | --- | --- |
| N[C@@H](Cc1ccc(N(CCCl)CCCl)cc1)C(=O)O | – | – | – | – | – | – | 25.7 | – | – | – | 85.1 | 30.5 | 2.2 | 3.52 | – | – | – |
| O=C1CCCCC/C1=C\c1cccc(F)c1 | 224 | 482 | > 50 | 382 | – | 136 | 67.6 | 227 | 186 | 34.5 | – | – | – | – | – | – | – |
| Cc1ccc(/C=C2\CCCCCC2=O)cc1 | > 500 | > 500 | > 50 | > 500 | – | 136 | 83.2 | 227 | 186 | 34.5 | – | – | – | – | – | – | – |
| COc1ccc(/C=C2\CCCCCC2=O)cc1 | 194 | 250 | > 50 | 306 | – | 136 | 100 | 227 | 186 | 34.5 | – | – | – | – | – | – | – |
| COc1cccc(/C=C2\CCCCCC2=O)c1 | 128 | 170 | > 50 | 283 | – | 136 | 85.1 | 227 | 186 | 34.5 | – | – | – | – | – | – | – |
| Cc1cccc(/C=C2\CCCCCC2=O)c1 | 170 | 228 | 29.8 | 263 | – | 136 | 81.3 | 227 | 186 | 34.5 | – | – | – | – | – | – | – |
| Cc1c2oc3c(C)ccc(C(=O)N[C@@H]4C(=O)N[C@H](C(C)C)C(=O)N5CCC[C@H]5C(=O)N(C)CC(=O)N(C)[C@@H](C(C)C)C(=O)O[C@@H]4C)c3nc-2c(C(=O)N[C@@H]2C(=O)N[C@H](C(C)C)C(=O)N3CCC[C@H]3C(=O)N(C)CC(=O)N(C)[C@@H](C(C)C)C(=O)O[C@@H]2C)c(N)c1=O [DACTINOMYCIN] (I: T[dV]P[Sar][NMeV] / II: T[dV]P[Sar][NMeV]; ester I:1-I:C, II:1-II:C; linker I:N-II:N via Actinocin(1to9)) | – | – | – | – | – | – | – | – | – | – | 63.2 | 51.8 | 0.0045 | 0.0072 | – | – | – |
| C[C@@H]1C[C@@H]([C@H](O)CC2CC(=O)NC(=O)C2)C(=O)[C@@H](C)C1 [CYCLOHEXIMIDE] | – | – | – | – | – | – | – | – | – | – | 93.3 | 71.9 | 0.93 | 1.54 | – | – | – |
| O=C1/C(=C/c2cccc([N+](=O)[O-])c2)Cc2ccccc21 | 222 | > 500 | > 50 | 256 | – | 155 | 91.2 | 127 | 267 | 42.9 | – | – | – | – | – | – | – |
| O=C1CCCCC/C1=C\c1ccc(F)cc1 | 198 | 250 | > 50 | 291 | – | 136 | 83.2 | 227 | 186 | 34.5 | – | – | – | – | – | – | – |

Second part, led by results:

| IC50 [1] [µM] | IC50 [6] [µM] | IC50 [8] [µM] | IC50 [9] [µM] | IC50 [14] [µM] | SMILES | AP [2] [µM] | MG MID [3] [µM] | AP [4] [µM] | AP [5] [µM] | AP [7] [µM] | Inhibition [10] [%] | Inhibition [11] [%] | IC50 [12] [µM] | IC80 [13] [µM] | IC80 [15] [µM] | Inhibition [16] [%] | Inhibition [17] [%] |
| --- | --- | --- | --- | --- | --- | --- | --- | --- | --- | --- | --- | --- | --- | --- | --- | --- | --- |
| 15.1 | 33 | 9.5 | 51.8 | – | O=C1/C(=C/c2ccc(Cl)cc2)CCCc2ccccc21 | 47 | 17 | 85.2 | 66 | 11.2 | – | – | – | – | – | – | – |
| 40.5 | 88.6 | 25.7 | 144 | – | O=C1CCCCC/C1=C\c1cccc(Cl)c1 | 136 | 41.7 | 227 | 186 | 34.5 | – | – | – | – | – | – | – |
| 9.44 | 23.8 | 8.2 | 52.3 | – | O=C1/C(=C/c2cccc(Cl)c2)CCCc2ccccc21 | 47 | 16.6 | 85.2 | 66 | 11.2 | – | – | – | – | – | – | – |
| 43.5 | 52.6 | 19.1 | 83 | – | O=C1CCCCC/C1=C\c1ccc(Cl)cc1 | 136 | 33.1 | 227 | 186 | 34.5 | – | – | – | – | – | – | – |
| 15.8 | 34.6 | 19.9 | 54.4 | – | Cc1cccc(/C=C2\CCCc3ccccc3C2=O)c1 | 47 | 20 | 85.2 | 66 | 11.2 | – | – | – | – | – | – | – |
| 28.9 | 42.7 | 12.7 | 106 | – | O=C1/C(=C/c2ccccc2)CCCc2ccccc21 | 47 | 18.6 | 85.2 | 66 | 11.2 | – | – | – | – | – | – | – |
| 32.4 | 173 | 21 | 43.3 | – | O=C1/C(=C/c2cccc(Br)c2)Cc2ccccc21 | 155 | 46.7 | 127 | 267 | 42.9 | – | – | – | – | – | – | – |
| 30.1 | 39.2 | 23.6 | 162 | – | O=C1CCCCC/C1=C\c1cccc([N+](=O)[O-])c1 | 136 | 30.2 | 227 | 186 | 34.5 | – | – | – | – | – | – | – |
| 11.4 | 21.3 | 11.8 | 25 | – | Cc1ccc(/C=C2\CCCc3ccccc3C2=O)cc1 | 47 | 11.2 | 85.2 | 66 | 11.2 | 84.2 | 46.3 | 14.6 | 23.3 | – | – | – |
| 0.35 | 0.47 | 1.6 | 0.34 | 3.5 | COc1ccc(/C=C2\CCCc3ccccc3C2=O)cc1 | 47 | 0.269 | 85.2 | 66 | 11.2 | – | – | – | – | 5.6 | 92.3 | 19.5 |
| 9.5 | > 100 | 13.9 | 56.3 | – | COc1cccc(/C=C2\CCCc3ccccc3C2=O)c1 | 47 | 15.9 | 85.2 | 66 | 11.2 | – | – | – | – | – | – | – |
| 45.1 | 57.4 | 18.8 | 79.1 | – | CN(C)c1ccc(/C=C2\CCCCCC2=O)cc1 | 136 | 85.1 | 227 | 186 | 34.5 | – | – | – | – | – | – | – |
